This is a sample that favours compounds with a hit; in the whole collection about 3.5% have one here.
Wnt act – Wnt/beta-catenin pathway activators, primary screen, cell-based, plate reader, single point. Wnt/beta-catenin reporter cell assay, activator. activation, % at 9.35 µM. actives 1.2% (n = 300,000). AID 743398, 2014; in the data active = activation above about 30%, passing the limit was not always enough; inconclusive = no clear call, values can overlap the other calls;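 also: 0% = neutral control wells and 100% = positive control wells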
HIV Env fusion – inhibitors of HIV-1 Env-driven cell-cell fusion, primary screen, HeLa-JRFL effector, CEM21 target cells, luciferase; inhibition, % at 12.3 µM; actives 1.1% (n = 360,000);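 active = mean replicate inhibition score of at least 50 and every replicate individually at or above 50; inconclusive = only one of the two criteria met; inactive = mean below 50 and not all replicates reaching 50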;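 also: 0% = plate neutral controls and 100% = maraviroc near 300 nM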
esBAF inh – Bmi1 luciferase reporter increase in mESCs, primary screen, esBAF inhibitor project, mouse ES cells, Bmi1 luciferase knock-in, single point. 24 h; 100% = twice the neutral-well signal. reporter increase, % at 12.5 µM. actives 2% (n = 350,000). AID 602393, 2012; in the data active = activation above about 40%; inconclusive = no clear call, values can overlap the other calls;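 also: 0% = median of the plate's neutral control wells and 100% = double that signal; a rise in the Bmi1 reporter signal indicates esBAF inhibition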
ERAP1 HTS inh – human ERAP1 aminopeptidase inhibitors, primary screen, biochemical, single point, plate reader; Endoplasmic reticulum aminopeptidase 1 (Homo sapiens), Q9NZ08; recombinant ERAP1, Leu-AMC fluorescence, 60 min; inhibition, % at 10.7 µM; actives 0.15% (n = 340,000); AID 652197, 2013;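 active = mean replicate inhibition of at least 30%, or all replicates individually reaching that 30% level; inactive = mean below 30% and not every replicate reaching it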;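 also: 0% = neutral control wells and 100% = L-leucinethiol positive control wells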
Target sequence (Q9NZ08 whole entry, looked up): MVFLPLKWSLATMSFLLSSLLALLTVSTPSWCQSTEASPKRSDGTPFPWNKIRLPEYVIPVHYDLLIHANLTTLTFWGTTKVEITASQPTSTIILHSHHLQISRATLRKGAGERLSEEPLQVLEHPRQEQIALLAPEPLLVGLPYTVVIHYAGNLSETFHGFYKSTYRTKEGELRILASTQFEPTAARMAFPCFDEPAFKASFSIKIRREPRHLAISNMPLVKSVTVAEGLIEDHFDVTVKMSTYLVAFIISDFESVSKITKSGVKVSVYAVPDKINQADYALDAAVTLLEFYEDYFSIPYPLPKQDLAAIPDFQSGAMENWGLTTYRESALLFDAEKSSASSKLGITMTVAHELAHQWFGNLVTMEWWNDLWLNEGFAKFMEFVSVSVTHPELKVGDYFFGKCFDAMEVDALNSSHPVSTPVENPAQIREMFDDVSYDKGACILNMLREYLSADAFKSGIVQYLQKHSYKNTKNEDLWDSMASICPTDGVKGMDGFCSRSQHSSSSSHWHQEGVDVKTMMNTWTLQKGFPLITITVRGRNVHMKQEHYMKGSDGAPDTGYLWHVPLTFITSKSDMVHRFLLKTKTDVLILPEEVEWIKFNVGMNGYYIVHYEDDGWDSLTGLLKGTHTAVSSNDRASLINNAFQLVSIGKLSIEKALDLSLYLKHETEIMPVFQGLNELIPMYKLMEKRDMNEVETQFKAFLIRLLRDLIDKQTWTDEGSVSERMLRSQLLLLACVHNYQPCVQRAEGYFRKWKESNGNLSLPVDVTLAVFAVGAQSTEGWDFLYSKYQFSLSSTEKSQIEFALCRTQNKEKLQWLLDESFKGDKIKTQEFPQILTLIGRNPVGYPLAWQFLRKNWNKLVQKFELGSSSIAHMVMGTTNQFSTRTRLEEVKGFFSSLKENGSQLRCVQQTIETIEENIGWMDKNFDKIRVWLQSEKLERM
MITF act – activators of MITF-driven TRPM1 promoter reporter, primary screen, cell-based, SK-MEL-5, luciferase, single point | activation, % at 12.5 µM | actives 0.75% (n = 300,000) | SK-MEL-5 TRPM1-promoter luciferase, 24 h; % of positive control, neutral wells = 0 | AID 588334, 2011;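 active = mean activation of at least 80% with every replicate also reaching 80%; inconclusive = mean reaches 80% but some replicate falls short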;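 also: 0% = neutral control wells and 100% = parthenolide positive control wells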
Cneo AK release – Cryptococcus neoformans cell lysis inducers, primary screen, AK release luminescence, single concentration | actives 0.2% (n = 360,000) | AID 651654, 2012 | C. neoformans lysis, adenylate kinase release luminescence, 4 h; normalised: neutral wells 0, clomiphene wells 100 | lysis activity, % at 15 µM;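 active = mean lysis activity across replicates of at least 80%, whatever share of replicates individually reach that level; inactive = mean lysis activity below 80%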
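Assay system: C. neoformans cells. Amount: yeast cell density of 5 × 10^6 cells/mL. Technique: AK luminescence. Buffer or medium: YPD. Times: static 4 h at 37 °C with compound, 1 h detection. Dosing: single-point compound dose. Read-out: lysis from increased AK signal.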
* marks the source's active call; other numbers are inactive results; ? = inconclusive; · = not tested or not shown; [ ] = remark or other dose.

SMILES	Wnt act	HIV Env fusion	esBAF inh	ERAP1 HTS inh	MITF act	Cneo AK release
CC[C@@]12C(=O)N(c3ccccc3)C(=O)N1[C@H](c1ccc(OC)cc1)[C@@H]1C(=O)N(C(C)(C)C)C(=O)[C@@H]12	-4	73*	6	-4	7	1
Cc1ccc(C(=O)OCC(=O)c2ccccc2)cc1	36*	-85	8	4	64	-5
C[C@@H]1CN([C@H](C)CO)C(=O)c2cccc(NC(=O)c3ccncc3)c2O[C@H]1CN(C)Cc1ccc(Cl)c(Cl)c1	·	75*[16.7 µM]	2	-3	·	0
O=S(=O)(N[C@@H]1CC[C@@H](CCn2cc(-c3cccnc3)nn2)O[C@@H]1CO)c1ccc(Cl)cc1	·	-6[16.7 µM]	2	2	·	1
Cc1ccc(S(=O)(=O)N(C)C[C@@H]2Oc3ccc(NC(=O)Cc4cn(C)c5ccccc45)cc3CC(=O)N([C@H](C)CO)C[C@@H]2C)cc1	·	74*[16.7 µM]	-3	3	·	43
Cc1ccc(/C=N/c2sc3c(c2C#N)CCC3)s1	5	·	29	·	92*	-2
C/C(=C\c1ccccc1)C(=O)Nc1cc(C)on1	23	-79	56*	·	?	15
C[C@H](CO)N1C[C@H](C)[C@H](CN(C)CC2CCCCC2)Oc2c(NC(=O)c3ccncc3)cccc2C1=O	·	12[16.7 µM]	-1	0	·	-3
CC(C)C[C@H](CO)N(Cc1ccccc1)S(=O)(=O)N(Cc1ccccc1)[C@@H](CO)CC(C)C	-22	109*	1	-3	-25	-1
CCC(CO)Nc1ccn2nc(-c3cc(OC)c(OC)c(OC)c3)cc2n1 (stereo unspecified)	0	4	-6	3	·	0
CCCNC(=O)C[C@H]1CC[C@H]2[C@@H](COC[C@@H](O)CN2S(=O)(=O)c2ccc(Oc3ccccc3)cc2)O1	·	-1[16.7 µM]	-1	2	·	90*
Clc1cccc2sc(N3CCCC3)nc12	11	-54	·	·	21	·
CC(C)(C)c1nnc(NC(=O)Nc2ccc(Cl)cc2)s1	2	5	·	2	38	·
CC1(C)CC(=O)c2cnc(N3CCc4ccccc43)nc2C1	39*	-88	·	20	·	·
C[C@@H]1CN([C@@H](C)CO)C(=O)c2cc(NC(=O)Nc3ccc4c(c3)OCO4)ccc2O[C@@H](C)CCCCO[C@H]1CN(C)Cc1ccccc1	·	7[16.7 µM]	2	-3	·	2
O=C(NC1CCCCC1)N1CC(=O)N2[C@H](C1)[C@H](c1ccc(-c3cccnc3)cc1)[C@@H]2CO	·	·	·	5	·	·
Cc1ccc(/C=N/NC(=O)c2c[nH]c3ccccc23)s1	·	·	59*	·	69	-8
O=C(N[C@@H]1CC[C@H](CCNS(=O)(=O)c2ccccc2)O[C@H]1CO)c1cccc(F)c1	·	-9[16.7 µM]	2	-3	·	10
Cc1ccc(S(=O)(=O)N[C@H]2CC[C@H](CCNC(=O)c3ccc4c(c3)OCO4)O[C@H]2CO)cc1	·	-1[16.7 µM]	-2	-4	·	21
CC(C)NC(=O)N1CC2(C1)[C@H](c1ccccc1)[C@@H](CO)N2C(=O)C1CCOCC1	·	·	·	-1	·	·
CCOC(=O)c1cc2c(c(-c3cccc(-c4cccc(OC)c4)c3)n1)[C@@H](CCO)N(S(=O)C(C)(C)C)C2 (stereo partly specified)	·	-11[16.7 µM]	1	2	·	-8
COc1ccc(NC(=O)N(C)C[C@H]2Oc3ccc(NC(=O)CCCCCC(=O)Nc4ccccc4N)cc3CC(=O)N([C@@H](C)CO)C[C@H]2C)cc1	·	10[16.7 µM]	2	0	·	-4
Cc1nnc(-c2cnn(-c3ccccc3)c2N)n1Cc1cccc(C(F)(F)F)c1	·	-23	9	·	·	0
COc1ccc(C(=O)C2CCN(C(=O)c3ccc(C)cc3)CC2)cc1	-3	86*	5	·	-26	2
COc1cc2nc(NC(=O)c3ccccc3)sc(=O)c2cc1OC	0	59*	-15	-1	37	-1
SMILES	Wnt act	HIV Env fusion	esBAF inh	ERAP1 HTS inh	MITF act	Cneo AK release
O=C(Nc1ccc(F)cc1)c1ccc2snnc2c1	6	-22	45*	1	16	0
O=C(Nc1cccc2cccnc12)c1ccccc1Cl	11	-5	25	-2	·	-1
c1ccc(-c2cccc(-c3ccccc3)n2)cc1	7	-14	44*	-2	51	0
O=C(Nc1ccc2oc(-c3ccccc3)nc2c1)C1CCCO1 (stereo unspecified)	24	-60	·	-1	88*	·
COc1ccc2c3c(n(C)c2c1)[C@@H](CO)N(Cc1cccc(F)c1)CC31CN(C)C1	·	·	·	-2	·	·
COc1ccc(S(=O)(=O)N(C)C[C@@H]2Oc3ccc(NC(=O)c4ccncc4)cc3CC(=O)N([C@@H](C)CO)C[C@H]2C)cc1	·	-31[16.7 µM]	3	0	·	0
CCOc1ccccc1-n1nnnc1SCC(=O)NC(=O)NCc1ccco1	-2	-84	5	·	-4	5
O=C(COC(=O)COc1ccc2c(c1)CCC2)Nc1ccccc1	0	·	42*	3	30	2
CC(=O)OCCCCCCCCCCC[N+]1(C)CCCCC1	-2	5	-1	88*	-17	·
CC1CCc2c(C(=O)Nc3ccccn3)csc2C1 (stereo unspecified)	52*	-31	·	·	75	·
O=C(C[C@H]1CC[C@H]2[C@@H](COC[C@@H](O)CN2Cc2nccs2)O1)NCc1ccc(Oc2ccccc2)cc1	·	·	4	-1	·	1
Cn1nc(CC(=O)NCc2ccc(C(F)(F)F)cc2)c2ccccc2c1=O	-3	71*	-8	·	·	-1
CCCCCNC(=O)C(c1ccncc1)n1c(=O)c(-c2cc3ccccc3[nH]2)nc2ccccc21 (stereo unspecified)	-3	75*	·	·	·	·
CCS(=O)(=O)N1CC(=O)N2[C@H](C1)[C@@H](c1ccc(C#CC3CCCCC3)cc1)[C@@H]2CO	·	·	·	2	·	·
CC(=O)Nc1nnc(COc2ccc(Cl)cc2)s1	-1	-18	?	0	100*	·
CCC(=O)Nc1ccc2c(c1)C(=O)N(C)C[C@H](OC)[C@@H](C)CN(C(=O)c1ccncc1)[C@H](C)CO2	·	-32[16.7 µM]	-3	2	·	1
C[C@@H]1CCCCO[C@@H](CN(C)Cc2ccc(C(F)(F)F)cc2)[C@@H](C)CN([C@H](C)CO)C(=O)c2cc(NC(=O)Nc3ccc(C(F)(F)F)cc3)ccc2O1	·	-16[16.7 µM]	-1	·	·	3
OC[C@H]1O[C@H](c2nc(-c3nc(-c4cccs4)no3)cs2)C[C@@H]1O	10	-36	-25	-6	·	2
Nc1cc(=O)[nH]c(SCCSc2ccccc2)n1	1	58*	4	0	·	3
Cc1ccc(NCc2nc3ccccc3n2C)cc1	·	·	72*	·	·	-11
COc1ccc(-c2cn(CC[C@@H]3CC[C@H](NC(=O)Nc4ccc(F)cc4)[C@H](CO)O3)nn2)cc1	·	·	·	3	·	·
COc1ccc(-c2cc(=O)c3c(C)cc(O)cc3o2)cc1	67*	-240	·	4	75	·
COc1ccc(C(=O)Nc2cccc(/C=C/c3nc4ccccc4c(=O)[nH]3)c2)cc1	-22	39	·	20	-32	·
Cc1cccc(N2CCN(C(=O)C3CCCCC3)CC2)c1C	·	·	4	·	2	2

Screening data (PubChem)
